From PubChem
ERAP1 inh – blocks human ERAP1 aminopeptidase activity; Q9NZ08; recombinant ERAP1, Leu-AMC fluorescence, 60 min; inhibition, % at 10.7 µM; 340,000 tested, 0.15% active; AID 652197;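 active = mean replicate inhibition of at least 30%, or all replicates individually reaching that 30% level; inactive = mean below 30% and not every replicate reaching it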;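 note: 0% = neutral control wells and 100% = L-leucinethiol positive control wells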
CFTR F508del cor – CFTR F508del correction in bronchial cells; activity (quench increase), % at 7.58 µM; CFBE cells, YFP halide quenching; stimulated with forskolin plus potentiator P3; % fluorescence drop versus neutral controls; 350,000 tested, 0.36% active; AID 720511;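 active = mean added fluorescence quench of at least 8% versus neutral control, with both replicates also reaching 8%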;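 note: cells transiently co-express mutant CFTR-F508del with the halide-sensitive YFP; corrector assay measuring rescue of mutant channel to the surface after 24 h compound exposure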
rRNA inh HTS – selective bacterial rRNA inhibition in E. coli. E. coli WT GFP vs humanized-ribosome RFP mutants, fluorescence, 24 h; stronger effect = lower value; DMSO median 0, no signal -100. GFP signal change (wild-type ribosome), % (no concentration beside the values). 350,000 tested, 1.6% active. AID 720706;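 active = significant combined selectivity score with lowered wild-type GFP, culture density cut under 30%, mutant RFP and density less affected; inactive = any of these conditions unmet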
SIRT5 block – blocks human SIRT5 desuccinylation of peptide; Q9NXA8; Purified SirT5, succinyl-peptide AMC, trypsin-coupled fluorescence; inhibition, % at 15 µM; 330,000 tested, 1.1% active; AID 652115; in the data active = inhibition above about 15%
Target sequence (Q9NXA8 whole entry, looked up): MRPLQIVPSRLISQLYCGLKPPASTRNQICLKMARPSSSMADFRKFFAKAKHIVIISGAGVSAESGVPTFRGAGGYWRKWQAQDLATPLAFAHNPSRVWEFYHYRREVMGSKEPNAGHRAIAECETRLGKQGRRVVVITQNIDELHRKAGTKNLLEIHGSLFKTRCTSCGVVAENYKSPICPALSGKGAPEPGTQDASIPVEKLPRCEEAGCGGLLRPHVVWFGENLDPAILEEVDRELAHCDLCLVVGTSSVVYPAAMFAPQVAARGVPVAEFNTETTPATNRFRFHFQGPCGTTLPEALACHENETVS
S100A4 inh HTS – S100A4-myosin IIA interaction inhibition | P26447 | S100A4/TAMRA-MyoIIA peptide fluorescence polarization | inhibition, % at 10.7 µM | 360,000 tested, 0.14% active | AID 652163;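 active = mean inhibition of at least 70% across replicates, with every replicate also reaching that level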
Target sequence (P26447 whole entry, looked up): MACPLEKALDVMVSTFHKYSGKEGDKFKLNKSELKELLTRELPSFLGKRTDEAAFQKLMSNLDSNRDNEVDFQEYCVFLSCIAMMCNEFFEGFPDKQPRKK
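Material: S100A4 monomer protein / Buffer or medium: 50 mM HEPES pH 7.2, 10 mM CaCl2, 100 mM KCl / Times: 5 min incubation before reading / Benchmarks: neutral control DMSO, positive control TFP / Reagent: labelled myosin peptide probe, 5 nM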
The depositor's hits bear a star; / = no result shown; ! = a repeat was not active. Only some compounds are listed: those with a hit (about 3.1% of all), similar ones and a draw of the others.

SMILES	ERAP1 inh	CFTR F508del cor	rRNA inh HTS	SIRT5 block	S100A4 inh HTS
CCOc1ccc(NC(=O)CN(C)CC(=O)Nc2ccc(Br)cc2F)cc1OCC	-1	-3	-28*	0	-2
CC(=NNC(=O)c1ccncc1)c1ccc(O)cc1O	1	5	-16	3	2
C[C@H](CO)N1C[C@H](C)[C@@H](CN(C)S(=O)(=O)c2ccc(F)cc2)Oc2cc(C#Cc3ccc(F)cc3)ccc2S1(=O)=O	-4	-1	3	23*	-14
O=c1cc(-c2ccccc2)oc2cc(O)ccc12	-3	0	5	0	2
CCOc1ccc(OCCCC(=O)N2CCN(S(=O)(=O)c3ccccc3C#N)CC2)cc1	2	3	-12	0	1
c1ccc(-c2csc(-c3ccncc3)n2)cc1	/	6	9	5	-19
O=C(O)c1ccccc1Nc1ccccc1	-2	-3	/	-4	-2
O=C(NN1C(=O)CSC1=S)C(=O)NN1C(=O)CSC1=S	-1	-6	0	50*	-21
CCNC(=O)C[C@H]1CC[C@H]2[C@@H](COc3ccc(NC(=O)Cc4cccs4)cc3C(=O)N2C)O1	-2	-1	3	2	9
CCC1=Nc2cc(C(=O)NCc3cccnc3)ccc2Sc2ccc(C)cc21	9	12*	-22*	-1	-3
CCC(=O)Nc1ccc2c(c1)C(=O)N(C)[C@@H]1CC[C@H](CC(=O)N[C@H](C)c3ccccc3)O[C@@H]1CO2	2	2	-1	15*	6
O=C(CS(=O)(=O)c1ccccc1)Nc1ncc([N+](=O)[O-])s1	3	-2	-6	3	-8
Cc1ccc(-c2csc(Nc3ccccn3)n2)cc1	-1	8.7*	-40	-7	1
Cc1ccc(NC(=O)c2c(C)noc2C)cc1S(=O)(=O)N1CCOCC1	0	9.9*	2	-3	3
Cc1noc(C)c1NC(=O)Nc1ccc2c(c1)CC(=O)N([C@@H](C)CO)C[C@@H](C)[C@@H](CN(C)S(=O)(=O)c1ccc(F)cc1)O2	-1	-4	5	0	4
COc1ccc(/C=C/C(=O)Nc2ccc(C(C)=O)cc2)cc1S(=O)(=O)N1CCOCC1	-9	-1	11	0	-2
COc1ccc(-c2ccc3c(c2)[C@@H]2[C@@H](CCN2C(=O)NC2CCCC2)[C@H](CO)N3C)cc1	-1	4	-13	-6	82*
CO[C@@H]1CN(C)C(=O)c2ccc(NC(=O)c3cccc(F)c3)cc2OC[C@H](C)N(C(C)=O)C[C@@H]1C	0	1	-3	-2	12
Cc1cc(Br)cn2c(Cc3ccsc3)c(-c3ccc(F)cc3)nc12	/	8.1*	-27	-4	53
Cn1ccnc1C(OC(=O)c1ccccc1)C(F)(F)F (stereo not given)	2	3	15	15*	-2
CN1C(=O)c2cc(NC(=O)c3ccc(F)c(F)c3)ccc2OC[C@@H]2O[C@H](CC(=O)N[C@@H]3CCN(Cc4ccccc4)C3)CC[C@@H]21	-3	/	-2	4	4
Cn1ccc2c(-c3ccc(CO)cc3)cc3c(c21)C1CCC3C1 (stereo not given)	/	-1	-30*	-5	-7
CN(C)c1ccc(CNC(=O)C2(C)Cc3c(-c4ccc5c(c4)OCO5)ccnc3O2)cc1 (stereo not given)	0	1	-15*	2	-6
O=C(C[C@H]1CC[C@H]2[C@@H](COC[C@H](O)CN2C(=O)c2ccncc2)O1)NC1CCC1	3	-1	0	1	29
COc1ccc(CNC(=O)CN(C)S(=O)(=O)c2ccc(Br)s2)cc1	-1	0	-4	-2	-2
SMILES	ERAP1 inh	CFTR F508del cor	rRNA inh HTS	SIRT5 block	S100A4 inh HTS
O=C(/C=C/c1ccco1)Nc1cccc(C(=O)Nc2ccccc2C(=O)O)c1	-4	-2	-4	21*	2
CNC[C@@H]1Oc2ccc(NC(=O)c3ccncc3)cc2C(=O)N([C@H](C)CO)C[C@H]1C	3	2	0	-3	26
Cc1nnc(NC(=O)c2ccc(S(=O)(=O)N3CC(C)OC(C)C3)cc2)o1 (stereo not given)	-2	0	-11	-5	-3
O=C(NN=C1CCCC1)c1n[nH]c2c1CCCC2	3	-2	6	2	0
C[C@H](CO)N1C[C@H](C)[C@H](CN(C)S(=O)(=O)c2ccc(Cl)cc2)OCc2cnnn2CCCC1=O	-2	4	3	15*!	-6
O=C1N/C(=N\S(=O)(=O)Cc2ccccc2)S/C1=C/c1cc([N+](=O)[O-])ccc1O	13	-1	-20*	6	-9
COc1ccccc1NC(=O)N1CC(=O)N2[C@H](CO)[C@H](c3ccc(C#Cc4ccc(F)cc4)cc3)[C@@H]2C1	0	2	3	5	1
Cc1ccc(S(=O)(=O)N[C@@H]2CC[C@@H](CCn3cc(-c4cccc(F)c4)nn3)O[C@H]2CO)cc1	-1	-2	-8	-4	1
COc1cc(SC)ccc1C(=O)Nc1ccc2c(c1)OCCO2	7	0	-25*	-1	4
COc1cccc(S(=O)(=O)N2C[C@@H]3N[C@H](C2)C3c2ccc(-c3ccccc3OC)cc2)c1 (stereo not given in full)	4	-5	3	9	4
COc1ccc2c(c1)[N+](C)(C)C(C)(C)C=C2C	45*	2	15	1	-1
O=C(C[C@H]1C[C@@H]2c3cc(NC(=O)Nc4ccccc4F)ccc3O[C@@H]2[C@@H](CO)O1)NCc1ccc(Oc2ccccc2)cc1	3	3	-2	18*	-9
Cc1cc2cc(CNC(=O)c3ccc(S(=O)(=O)N4CCCCC4)cc3)ccc2n1C	2	3	3	-1	56
CC(=O)c1ccc(N2CCN(Cc3nc(Cc4ccccc4)no3)CC2)cc1	-2	-2	-12	2	1
COc1ccc(-n2c(C)cc(C)c(C(C)=O)c2=S)cc1	5	3	2	27*	-22
CSc1ccccc1NC(=O)C1CC(c2c(F)cccc2Cl)=NO1 (stereo not given)	3	1	-25*	-1	-1
CO[C@@H]1CN(C)C(=O)c2cc(NC(=O)C3CC3)ccc2OC[C@H](C)N(C(=O)C2CCCCC2)C[C@@H]1C	3	-2	2	-1	4
COc1ccc(OCC(=O)N2c3ccccc3CC2C)c([N+](=O)[O-])c1 (stereo not given)	2	0	-24*	/	-2
CCCN(CCC)CCCNc1ccc(C(=O)Nc2cccc(OC)c2)cc1[N+](=O)[O-]	-4	-1	-10	3	1
OC[C@H]1[C@H](c2ccc(-c3cccc(F)c3)cc2)[C@H]2CN(CCC(F)(F)F)CCCCN21	0	1	-58	2	10
CCN(CC)Cc1c(O)ccc2occ(C(=O)c3ccccc3)c12	3	1	4	/	8
C[C@@H]1CN([C@@H](C)CO)C(=O)Cc2cc(NC(=O)Nc3ccccc3)ccc2O[C@H]1CN(C)C(=O)Nc1cccc2ccccc12	-1	0	-3	3	-6
